Where two headings read alike, the source gives them in different places. Blank lines part the entries; values can stand above or below the molecule they belong to. Where a SMILES comes first, the peptide text is derived from it. Bridges are numbered along the chain shown (N, C = ends). Where no end group is shown, it is not given here. The star is where a group is joined. IRDye800CW = CC1(C)C(/C=C/C2=C(Oc3ccc(S(=O)(=O)O)cc3)C(=C/C=C3/N(CCCCS(=O)(=O)O)c4ccc(S(=O)(=O)O)cc4C3(C)C)/CCC2)=[N+](CCCCCC(=O)*)c2ccc(S(=O)(=O)[O-])cc21
What was measured:
[1] = ref [27], cited from earlier work
[2] = test system: lymphatic vasculature of C57BL/6 mice; assay: in vivo NIR fluorescence lymphatic imaging; parameters: species or system mouse; settings: intradermal 20 μL of 500 μM ICG or 100 μM cABD-IRDye800
Method in brief: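 Shaved female C57BL/6 mice, 6–7 weeks old, under 2–3% isoflurane on a 37° heating pad (~30 min per animal). Intradermal injection at the tail base, with the injection site taped over. Illumination by a 785 nm laser diode (80 mW) expanded to an ~8 cm area. EMCCD capture through an 830 nm bandpass filter at 200 ms per frame. Mice monitored during and after imaging.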

[3] = reference standard; ref [53]; cited from earlier work
[4] = test system: inguinal lymph node of C57BL/6 mice; assay: lymphatic clearance from inguinal lymph node, NIR fluorescence imaging; format: in vivo, mouse; settings: for percent of maximal fluorescence intensity retained over the study period: intradermal, 0–50 min, normalized to maximum
Method in brief: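 C57BL/6 mice were induced with 2–3% isoflurane and kept under <1% for 50 min at 37°. […] A region near the inguinal node was imaged at 200 ms/frame at 0.5, 2.5, 15, 30 and 50 min. Signal was normalized to each agent's maximum node intensity; Student's t test, α = 0.05.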

[5] = HPLC degradation study of ICG in saline; format: physicochemical; settings: 100 μg/mL ICG in saline, by 25 h
[6] = fluorescence optical properties; format: physicochemical; settings: 785/830 nm
[7] = water-octanol partition coefficient; format: physicochemical
mouse serum albumin = mouse serum albumin (mouse, UniProt P07724 25-608); assay: SPR

percent of maximum fluorescence remaining at 50 min ([4]; intradermal 20 μL of 100 μM, 50 min): less than 30%
Molecule: CC1(C)C(/C=C/C2=C(Oc3ccc(S(=O)(=O)O)cc3)C(=C/C=C3/N(CCCCS(=O)(=O)O)c4ccc(S(=O)(=O)[O-])cc4C3(C)C)/CCC2)=[N+](CCCCCC(=O)O)c2ccc(S(=O)(=O)O)cc21 [IRDye800]

Kd (mouse serum albumin): 32 nM
Molecule: RLIEDICLPRWGCLWEDDK (disulfide 7-13; also: Dylight680 conjugated, site not given here) [cABD conjugated to Dylight680]

The next lines start with the molecule.

Molecule: CC1(C)C(/C=C/C=C/C=C/C=C2\N(CCCCS(=O)(=O)O)c3ccc4ccccc4c3C2(C)C)=[N+](CCCCS(=O)(=O)[O-])c2ccc3ccccc3c21 [ICG, indocyanine green]
half life ([1]; ambient temperature under normal light): 14 h | half life ([1]; aqueous solution, darkness, low temperature (8°C)): approximately 20 h | half life ([1]; aqueous solution, exposure to light at 786 nm): 2.3 h | adverse events during and after imaging [2]: none | known lifetime [3]: 0.56 ns | percent of maximal fluorescence intensity retained over the study period [4]: at least 80% | ICG peak remaining [5]: 30% | degradation peak [5]: 70%

Molecule: CC[C@H](C)[C@H](NC(=O)[C@H](CC(C)C)NC(=O)[C@H](CCCNC(=N)N)NC(C)=O)C(=O)N[C@@H](CCC(=O)O)C(=O)N[C@@H](CC(=O)O)C(=O)N[C@H](C(=O)N[C@H]1CSSC[C@@H](C(=O)N[C@@H](CC(C)C)C(=O)N[C@@H](Cc2c[nH]c3ccccc23)C(=O)N[C@@H](CCC(=O)O)C(=O)N[C@@H](CC(=O)O)C(=O)N[C@@H](CC(=O)O)C(=O)N[C@@H](CCCCNC(=O)CCCCCN2C(=CC=C3CCCC(C=CC4=[N+](CCCCS(=O)(=O)O)c5ccc(S(=O)(=O)[O-])cc5C4(C)C)=C3Oc3ccc(S(=O)(=O)O)cc3)C(C)(C)c3cc(S(=O)(=O)O)ccc32)C(N)=O)NC(=O)CNC(=O)[C@H](Cc2c[nH]c3ccccc23)NC(=O)[C@H](CCCNC(=N)N)NC(=O)[C@@H]2CCCN2C(=O)[C@H](CC(C)C)NC1=O)[C@@H](C)CC [cABD-IRDye800] (Ac-RLIEDICLPRWGCLWEDDK(IRDye800CW)-NH2; disulfide 7-13; N-terminus and C-terminus assumed)
adverse events during and after imaging [2]: none | lifetime relative to ICG [6]: 1.6 times | percent of maximal fluorescence intensity retained over the study period [4]: at least 80% | logP [7]: -0.53
